We go through 14 compounds from PubChem BioAssay.

The source made the active and inactive calls.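 The calls were made as follows, unless noted: active = inhibition of the reporter signal at or above 50%; inactive = inhibition below 50%.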

Test [1] can be described thus: inhibitors of TNFa-induced NFkB p65 translocation, primary screen, imaging, HUVEC, MLSMR starter and 10KST1 sets (AID 438;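 active = inhibition above 20% together with a positive visual image hit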;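 also: compound added about 3h40 before a 20 min TNFalpha stimulation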;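 as to inhibition: signal is the nuclear over cytoplasmic p65 intensity ratio per well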). The conditions noted are these: HUVEC TNFa-induced p65 nuclear translocation; cell count: measured here: nuclei count (cytotoxicity indicator), at 2.08 µM; inhibition: at 2 µM, stronger effect = higher value, 0% TNFa-plus-vehicle, 100% no-TNFa wells.
The nature of test [2]: reduction of polyQ htt aggregates in cells – imaging, exon1htt(103Q)mCFP cells, high-content imaging, primary screen (AID 483;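 active = visual image review flags a hit and inhibition of aggregation exceeds 20%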;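 also: compound exposure lasted 3 days before fixation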;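 as to nuclei count: percent of the per-plate median nuclei count of sample wells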). The conditions noted are these: exon1htt(103Q)mCFP cell line, aggregate imaging, at 2 µM; inhibition of aggregation: stronger effect = higher value; nuclei count: measured here: cell count, toxicity.
Test [3] is described as follows: endothelial E-selectin expression blockers – imaging, HUVEC, immunofluorescence, MLSMR starter and 10KST1 sets, primary screen (AID 487;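 active = visually confirmed hit in the image check and inhibition above 20%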;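 as to inhibition: signal is fraction of cell area covered by stained E-selectin grains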;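 as to nuclei count: 100% = median nuclei count of all wells on the same plate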). Particulars: HUVEC TNFalpha-induced E-selectin immunofluorescence imaging, at 2 µM; inhibition: stronger effect = higher value; nuclei count: measured here: cell number, toxicity.
The target of test [4] is Voltage-gated potassium channel subunit beta-2 (Rattus norvegicus) (UniProt P62483). The test can be described thus: inhibitors of rat Kvbeta2 reductase activity – biochemical, NADPH fluorescence, primary screen (AID 622;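 active = fluorescence slope higher than the sample average by over 3 SD, cut at about -0.22 in these data, passing the limit was not always enough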;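 also: slope of raw intensity against log time taken from 70 to 1610 s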). Particulars: recombinant KvBeta, 4-cyanobenzaldehyde reduction, at 10 µM, stronger effect = higher value.
Voltage-gated potassium channel subunit beta-2 (Rattus norvegicus), sequence (P62483 whole entry, looked up): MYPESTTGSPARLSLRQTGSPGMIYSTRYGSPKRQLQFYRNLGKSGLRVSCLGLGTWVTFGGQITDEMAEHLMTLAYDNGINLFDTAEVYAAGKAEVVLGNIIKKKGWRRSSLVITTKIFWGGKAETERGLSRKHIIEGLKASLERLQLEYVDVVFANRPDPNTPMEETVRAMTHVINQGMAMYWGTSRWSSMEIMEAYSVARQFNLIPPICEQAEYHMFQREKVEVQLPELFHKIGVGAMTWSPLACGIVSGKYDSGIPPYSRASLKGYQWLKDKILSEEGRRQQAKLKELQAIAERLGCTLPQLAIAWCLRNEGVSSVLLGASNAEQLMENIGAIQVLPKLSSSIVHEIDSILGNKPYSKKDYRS
Test [5] has the same target. The experiment in a line: enhancers of rat Kvbeta2 NADPH turnover – biochemical, NADPH fluorescence, primary screen (AID 623;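 active = NADPH fluorescence slope more negative than the mean of all samples by about 3 SD, 99.7% confidence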;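 also: fluorescence intensity change per second fitted from 20 to 320 s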). The conditions noted are these: Recombinant KvBeta, NADPH fluorescence decrease slope, 10 min; at 10 µM; stronger effect = lower value.
For test [6], the target named is Muscarinic acetylcholine receptor M4 (Homo sapiens) (UniProt P08173). The test can be described thus: M4-linked GIRK flux change, two-sided – cell-based, HEK293 M4/GIRK, thallium flux, BTC-AM, M4 allosteric agonist project, primary screen (AID 625;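 active = fluorescence slope after compound addition differing from the mean of all tested samples at 99.7% confidence, mostly higher but some lower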;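 also: thallium influx through GIRK channels coupled to M4 in HEK293 cells with BTC-AM dye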). Particulars: at 10 µM, actives lie on both sides. An outline of the steps:
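Material: HEK293 cells with M4 receptor and GIRK channels; Times: cells overnight at 37 °C, BTC-AM loading 1 h, reads 2 min total; Technique: kinetic BTC-AM fluorescence sampled at 1 Hz, 10 s pre-addition baseline; Read-out basis: slope over 15–24 s of trace normalized to starting intensity; Controls: carbachol positive, DMSO negative.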

Test [7] can be described thus: blockers of RIG-like receptor reporter activation – cell-based, Sendai virus stimulus, luciferase, 10K MLSCN set, TLR/RLR signaling modifier project, primary screen (AID 602276;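 active = inhibition at or above 50% at 10 µM; inactive = inhibition below 50%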;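 also: firefly luciferase from ISG56 promoter only with Renilla not read in this screen; 0% = Sendai virus plus DMSO and 100% = medium plus DMSO without virus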). The conditions noted are these: HEK293 RL24 IRF3 luciferase reporter, at 10 µM, stronger effect = higher value. (A reporter such as luciferase makes a cellular process visible.)
Test [8] is described as follows: TLR3 IRF3 reporter activation blockers – cell-based, poly I:C stimulus, luciferase, 10K MLSCN set, primary screen (AID 602277). Particulars: HEK293-TLR3 RL24 IRF3 luciferase reporter, at 10 µM, stronger effect = higher value.

In general, inhibition refers to the drop in the measured response relative to a control, in per cent.

Muscarinic acetylcholine receptor M4 (Homo sapiens), sequence (P08173 whole entry, looked up): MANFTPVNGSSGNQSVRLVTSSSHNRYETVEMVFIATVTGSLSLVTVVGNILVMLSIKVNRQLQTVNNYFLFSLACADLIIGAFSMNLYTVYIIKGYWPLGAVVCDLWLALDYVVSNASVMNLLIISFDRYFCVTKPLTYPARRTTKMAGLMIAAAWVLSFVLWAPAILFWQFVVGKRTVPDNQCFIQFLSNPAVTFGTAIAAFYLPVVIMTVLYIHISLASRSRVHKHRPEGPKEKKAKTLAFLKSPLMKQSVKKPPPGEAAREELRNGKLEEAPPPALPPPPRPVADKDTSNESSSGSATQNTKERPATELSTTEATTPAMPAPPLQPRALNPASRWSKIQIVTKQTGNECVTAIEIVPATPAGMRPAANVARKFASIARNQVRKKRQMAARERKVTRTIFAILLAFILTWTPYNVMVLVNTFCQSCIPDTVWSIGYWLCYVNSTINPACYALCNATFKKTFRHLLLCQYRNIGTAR

As for `O=C(Nc1ccc(Cl)cc1)C1CC=CCC1C(=O)OCC(F)(F)C(F)F` (centres undefined), in test [1], the cell count amounted to 628. In addition, the inhibition in test [1] was 8.2% (inactive); in test [3], -17.6% (inactive); in test [7] it was 11.2% (inactive); in test [8], 3.19% (inactive). Besides, the inhibition of aggregation in test [2] is 31.1% (inactive). Further, the nuclei count in test [2] worked out at 88%; in test [3], 96.7%. Further, the fluorescence slope in test [4] was -0.319 (inactive); in test [6] it was 0.00812 (inactive). Also, the NADPH fluorescence slope in test [5] was -7e-05 (inactive).
Consider `CCn1c(SCC(=O)NCCc2ccc(Cl)cc2)nnc1-c1cccs1`, for which the cell count in test [1] was determined as 616. Further, the inhibition is 6.9% (inactive) in test [1], -11.2% (inactive) in test [3], -15.7% (inactive) in test [7] and -13.3% (inactive) in test [8]. For the same compound, the inhibition of aggregation in test [2] is 25.3% (inactive). For the same compound, the nuclei count is 69.4% in test [2] and 106% in test [3]. The figures for the fluorescence slope in test [4] and in test [6] were -0.572 (inactive) and 0.00799 (inactive), respectively. Also, the NADPH fluorescence slope in test [5] was -5e-05 (inactive).
Regarding `CCOc1ccc(-n2c(C)nc3c(cnn3-c3ccc(Cl)cc3)c2=O)cc1`, the cell count in test [1] came to 238. The inhibition in test [1] is -9% (inactive); in test [3] it was 2.1% (inactive); in test [7], -2.74% (inactive); in test [8] it was -8.54% (inactive). Moreover, in test [2], the inhibition of aggregation was -23.6% (inactive). Also, the figures for the nuclei count in test [2] and in test [3] were 96.9% and 109%, respectively. In addition, the values for the fluorescence slope in test [4] and in test [6] were -0.58 (inactive) and 0.00771 (inactive), respectively. Further, in test [5], the NADPH fluorescence slope was -4.1e-06 (inactive).
Turning to `N#CC1=C(N)n2c(s/c(=C\c3ccco3)c2=O)=C(C#N)C1c1ccco1` (centres undefined), the cell count in test [1] came to 422. The inhibition was -2.2% (inactive) in test [1], -34.4% (inactive) in test [3], 19.5% (inactive) in test [7] and 38% (inactive) in test [8]. The inhibition of aggregation in test [2] was 8.3% (inactive). The results for the nuclei count in test [2] and in test [3] were 106% and 116%, respectively. The fluorescence slope is -0.565 (inactive) in test [4] and 0.00353 (inactive) in test [6]. The NADPH fluorescence slope in test [5] is -3.6e-05 (inactive).
`COc1ccc(S(=O)(=O)n2ccnc2)c2cccnc12`: in test [1], the cell count was 442. For the same compound, the inhibition in test [1] is -21.1% (inactive); in test [3], 20.6% (inactive); in test [7], 0.31% (inactive); in test [8] it was 8.74% (inactive). Further, in test [2], the inhibition of aggregation is 1% (inactive). In addition, the nuclei count in test [2] worked out at 82%; in test [3], 85.1%. The results for the fluorescence slope in test [4] and in test [6] were -0.358 (inactive) and 0.00671 (inactive), respectively. In test [5], the NADPH fluorescence slope was 7.3e-05 (inactive).
For the compound `CCOC(=O)c1cnc(-n2nc(C)cc2C)nc1Nc1cccc(C(C)=O)c1`, in test [1], the cell count stood at 634. The inhibition is -25.9% (inactive) in test [1], 15.1% (inactive) in test [3], -13.6% (inactive) in test [7] and -13% (inactive) in test [8]. For the same compound, the inhibition of aggregation in test [2] was -14% (inactive). Further, the nuclei count in test [2] stood at 104%; in test [3], 111%. Moreover, the figures for the fluorescence slope in test [4] and in test [6] were -0.567 (inactive) and 0.00544 (inactive), respectively. Further, the NADPH fluorescence slope in test [5] was -1.4e-05 (inactive).
Take `O=C(Nc1ccc(Cl)cc1C(=O)Nc1ccncc1)c1ccco1`: in test [1], the cell count was 393. The inhibition is 2.1% (inactive) in test [1], -148% (inactive) in test [3], 18.3% (inactive) in test [7] and 28.5% (inactive) in test [8]. In test [2], the inhibition of aggregation was -7.4% (inactive). The results for the nuclei count in test [2] and in test [3] were 81.3% and 101%, respectively. Also, the fluorescence slope in test [4] is -0.316 (inactive); in test [6] it was 0.00491 (inactive). Besides, in test [5], the NADPH fluorescence slope is -1.2e-05 (inactive).
As for `O=C(CP(=O)(c1ccccc1)c1ccccc1)N1CCCCC1`, the cell count in test [1] is 378. The inhibition is 6.6% (inactive) in test [1], -29.8% (inactive) in test [3], 18% (inactive) in test [7] and 22.1% (inactive) in test [8]. Besides, in test [2], the inhibition of aggregation was -16% (inactive). The values for the nuclei count in test [2] and in test [3] were 105% and 107%, respectively. In addition, the fluorescence slope was -0.528 (inactive) in test [4] and 0.00576 (inactive) in test [6]. Also, in test [5], the NADPH fluorescence slope was -1.9e-05 (inactive).
`CC1=C(C(N)=O)C(c2ccc(Cl)cc2Cl)n2ncnc2N1` (centres undefined): the cell count in test [1] was found to be 631. The inhibition was -2.5% (inactive) in test [1], -129% (inactive) in test [3], 29.3% (inactive) in test [7] and 33.2% (inactive) in test [8]. Besides, the inhibition of aggregation in test [2] is 18.4% (inactive). For the same compound, the values for the nuclei count in test [2] and in test [3] were 105% and 106%, respectively. Besides, the figures for the fluorescence slope in test [4] and in test [6] were -0.558 (inactive) and 0.00707 (inactive), respectively. For the same compound, the NADPH fluorescence slope in test [5] is 2e-05 (inactive).
Regarding `CCCn1nc(NS(=O)(=O)c2ccccc2)c2cc3ccccc3nc21`, the cell count in test [1] was 468. Moreover, the inhibition in test [1] was -3.8% (inactive); in test [3], 12% (inactive); in test [7] it was 6.34% (inactive); in test [8], 14.1% (inactive). The inhibition of aggregation in test [2] was -8.5% (inactive). The values for the nuclei count in test [2] and in test [3] were 110% and 102%, respectively. Also, the fluorescence slope in test [4] was -0.598 (inactive); in test [6], 0.00512 (inactive). Also, the NADPH fluorescence slope in test [5] is 2.9e-05 (inactive).
As for `COc1cccc(C(=O)Nc2ccc(N(C)C)cc2)c1OC`, the cell count in test [1] amounted to 718. Further, the inhibition in test [1] was 0.8% (inactive); in test [3], -79.8% (inactive); in test [7] it was -4.94% (inactive); in test [8], -69.6% (inactive). In test [2], the inhibition of aggregation is 1.4% (inactive). The nuclei count in test [2] turned out to be 104%; in test [3], 109%. Moreover, the fluorescence slope in test [4] is -0.493 (inactive); in test [6], 0.00556 (inactive). In addition, the NADPH fluorescence slope in test [5] was 1.7e-05 (inactive).
Consider `Cc1ccc(CNC(=O)C2CCCN(S(=O)(=O)c3cccnc3)C2)cc1` (centres undefined), for which the cell count in test [1] is 313. The inhibition is -3.9% (inactive) in test [1], -250% (inactive) in test [3], -3.78% (inactive) in test [7] and -7.01% (inactive) in test [8]. In addition, the inhibition of aggregation in test [2] was -2.8% (inactive). The nuclei count in test [2] turned out to be 89.2%; in test [3], 88.5%. The figures for the fluorescence slope in test [4] and in test [6] were -0.573 (inactive) and 0.00508 (inactive), respectively. Besides, in test [5], the NADPH fluorescence slope was 2.7e-05 (inactive).
As for `O=C(O)c1ccc(-n2nnnc2Oc2ccccc2C(=O)N2CCOCC2)cc1`, in test [1], the cell count was 478. For the same compound, the inhibition in test [1] was -20.3% (inactive); in test [3], 2.2% (inactive); in test [7], 21% (inactive); in test [8], 12.5% (inactive). Further, in test [2], the inhibition of aggregation is -2.2% (inactive). Further, the nuclei count was 53.4% in test [2] and 89.9% in test [3]. Moreover, the fluorescence slope was -0.482 (inactive) in test [4] and 0.0048 (inactive) in test [6]. The NADPH fluorescence slope in test [5] was -1.8e-05 (inactive).
In the case of `CCn1c(SCC(=O)Nc2nnc(C)s2)nnc1-c1ccncc1`, the cell count in test [1] was determined as 554. Also, the inhibition was -17.9% (inactive) in test [1], -53.1% (inactive) in test [3], 15.2% (inactive) in test [7] and 0.883% (inactive) in test [8]. In addition, the inhibition of aggregation in test [2] was 25.6% (inactive). Further, the results for the nuclei count in test [2] and in test [3] were 92.8% and 114%, respectively. For the same compound, the fluorescence slope in test [4] is -0.301 (inactive); in test [6], 0.00811 (inactive). Further, in test [5], the NADPH fluorescence slope is -5.1e-05 (inactive).
